TbHK1 inh = blocks Trypanosoma brucei hexokinase 1 activity. recombinant TbHK1, G6PDH-coupled NADH A340. inhibition, % at 10 µM. 220,000 compounds, 0.11% hits. AID 1430;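 active means inhibition of 50% or more in the single-dose primary screen; inactive means inhibition below 50%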
Runt-CBFb FRET = Runt domain-CBFb interaction inhibition | AID 1496 | Cerulean-Runt/Venus-CBFb FRET ratio 530/480, 1 h | 220,000 compounds, 0.46% hits | inhibition, % at 20 µM | Q01196+Q13951;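 active means inhibition over about 50% at 20 µM in the single-dose screen, limit read from the data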;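 further: 0% = DMSO wells and 100% = excess unlabeled CBFb competitor control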
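test system = Cerulean-Runt domain fusion protein, energy donor | probe or stimulus = Venus-CBFb binding partner, 100 nM | incubation = two 1 h room-temperature incubations shielded from light | detection = fluorescence energy transfer, 422 nm excitation, 530/480 nm emission | measure = loss of energy transfer signal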
RanGTP-Imp inh = disruptors of Ran-importin-beta complex formation – biochemical, FRET, CFP-Ran, YFP-importin-beta, homogeneous, primary screen; cell-free CFP-Ran/YFP-importin-beta FRET ratio; inhibition, % (concentration not given with the values); 300,000 compounds, 1.1% hits; AID 2216;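 active means more than half of the replicate wells show a fall in the fluorescence ratio signal beyond about 16%, limit read from the data, passing the limit was not always enough; inconclusive means exactly half of the replicate wells pass the set limit; inactive means fewer than half of replicates pass the limit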;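 further: 0% = DMSO wells and 100% = Ran loaded with GDP instead of GTP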
Runt-SMMHC FRET = Runt domain-CBFb-SMMHC interaction inhibition; Q01196+Q13951; Cerulean-Runt/Venus-CBFb-SMMHC FRET ratio 530/480, 1 h; inhibition, % at 20 µM; 220,000 compounds, 0.74% hits; AID 1434;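 active means mean inhibition across duplicate retests at 20 µM reaching about 50%, limit read from the data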;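 further: 0% = DMSO wells and 100% = wells with excess untagged CBFb-SMMHC; inhibitors lower the FRET ratio by blocking Runt binding to CBFb-SMMHC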
Hck-Nef inh = human Hck-Nef kinase inhibition; 220,000 compounds, 0.68% hits; P08631; inhibition, % at 20 µM; Recombinant Hck-YEEI plus Nef, Z-Lyte FRET kinase assay;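 active means Hck-Nef kinase inhibition above about 50%, limit read from the data; inactive means inhibition below that limit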;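 further: 0% = DMSO with Hck plus Nef and 100% = Hck alone without Nef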
Hck Nef conf = confirmation of Hck-Nef kinase inhibitors; shares compounds with Hck-Nef inh; Recombinant Hck-YEEI:Nef, Z-Lyte FRET kinase assay; calls only at 10 µM; 1,300 compounds, 28% hits; AID 463188;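 active means average inhibition of at least 50%, with Z-scores no higher than 3 in both the phospho-tyrosine peptide and fluorescence counterscreens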
Numbers without * were called inactive; i = inactive; ? = inconclusive; . = not tested or not shown; + = active, no number. Compounds with a hit are over-represented: about 1.9% of the library has one in this group of screens.

SMILES | TbHK1 inh | Runt-CBFb FRET | RanGTP-Imp inh | Runt-SMMHC FRET | Hck-Nef inh | Hck Nef conf
CCOc1ccccc1OCCOc1ccccc1CC | -1 | -2 | 4 | 0 | 0 | .
CCc1ccc2oc(=O)cc(CN3CCCCC3)c2c1 | . | . | 0 | . | . | .
O=C1c2cccc3cc([N+](=O)[O-])cc(c23)C(=O)N1/N=C/c1ccc(O)cc1O | -59 | -3 | 3 | -20 | 55* | +
CSc1nc(SCCO)c2sc3nc(-c4ccco4)c4c(c3c2n1)CC(C)(C)OC4 | -9 | -12 | 4 | -46 | 78* | i
CC1(C)Cc2c(cnn2-c2ccccc2)C(NC(=O)CCCn2cncn2)C1 (stereo not drawn) | . | . | 0 | . | . | .
Cc1cc(C)c(Nc2cc(S(=O)(=O)O)c(N)c3c2C(=O)c2ccccc2C3=O)c(C)c1 | 15 | 3 | . | -9 | 84* | +
CCN(CC)c1ccc(/C=N/NC(=O)c2cccc(S(=O)(=O)N3CCOCC3)c2)c(O)c1 | -9 | 20 | -1 | 92* | -62 | .
Cc1nc(NC(=O)c2ccccc2)sc1-c1csc(Nc2ccc(C(=O)O)cc2)n1 | -47 | 12 | -7 | -5 | 93* | i
Cc1ccc(-n2c(O)c(C=Nc3ccccc3-c3n[nH]c(=S)[nH]c3=O)c3ccccc3c2=O)c(C)c1 | -2 | 2 | 4 | 3 | 73* | +
O=C(NN1C(=O)/C(=C/C=C/c2ccco2)SC1=S)c1ccccc1O | 63* | 27 | -1 | -6 | 83* | +
CCN(CC)c1nc2ccccc2nc1-n1nc(C)cc1C | -2 | 7 | ? | 18 | 103* | i
NC(=O)c1ccccc1OCc1nnc(-c2ccccc2Br)o1 | . | . | -2 | . | . | .
Cc1cc(C)n2nc(C(=O)OCC(=O)c3cc(C)n(CC4CCCO4)c3C)nc2n1 (stereo not drawn) | 0 | 1 | 0 | -1 | 17 | .
O=C(NCCN1CCCC1)c1ccc(Cl)cc1 | -7 | 0 | -3 | -1 | 38 | .
COc1cccc(CN2CCNC(=O)C2CC(=O)NCCN2CCOCC2)c1OC (stereo not drawn) | . | . | 1 | . | . | .
COc1ccc(C(=O)CCc2ccccc2)c(O)c1 | . | . | -3 | . | . | .
Cc1cc(/C=C2\SC(=Nc3ccccc3)NC2=O)c(C)n1-c1ccc(S(N)(=O)=O)cc1 | -8 | 0 | 21* | -2 | 59* | i
COCc1cc(C)nc(OCC(=O)N/N=C/c2ccc(-c3cc([N+](=O)[O-])ccc3Cl)o2)c1C#N | 1 | . | 1 | -9 | 93* | i
COc1ccccc1NS(=O)(=O)c1cccc(NC(=O)c2sc3ccccc3c2Cl)c1 | -1 | 1 | 1 | -1 | 154* | i
Cc1c(NS(=O)(=O)c2cccs2)cccc1-c1nc2cccnc2s1 | 1 | -1 | -4 | -2 | 6 | .
O=C(CCc1ccccc1)NNc1cc(N2CCCCC2)nc(N2CCCCC2)n1 | 5 | -5 | 71* | -7 | 1 | .
O=c1cc(CCl)nc2sc3ccccc3n12 | -7 | -2 | -2 | -6 | 61* | i
COC(=O)c1ccc2c(=O)n(CCCCCC(=O)NCc3ccccc3)c(=O)[nH]c2c1 | 1 | -2 | 0 | -2 | 0 | .
COc1ccccc1N1CCN(C2CCCN(C(=O)CCc3c(C)noc3C)C2)CC1 (stereo not drawn) | . | . | 4 | . | . | .
CCc1cc(=O)oc2cc3occ(-c4ccc(OC)c(F)c4)c3cc12 | -1 | -3 | -1 | -5 | 58* | i
COc1ccc(Br)c(C(=O)NC2CCCC2)c1 | 1 | 0 | 0 | 4 | 12 | .
CCOc1ccc(C2NC(=O)CCC2[N+](=O)[O-])cc1 (stereo not drawn) | . | . | 1 | . | . | .
CC(=O)C1C(c2ccc3ncccc3c2)NC(=O)NC1(O)C(F)(F)F (stereo not drawn) | 5 | 0 | -1 | -1 | 52* | i
CCCCc1cc(=O)oc2c(CN3CCN(C)CC3)c(O)ccc12 | . | . | 6 | . | . | .

Screening data (PubChem)
